# In the library only some 6.7% were active in any assay of this set; here they are far more common.
# PREPL inh: PREPL enzyme inhibitors, primary screen, biochemical, fluorescence polarization. Prolyl endopeptidase-like (Homo sapiens), Q4J6C6. recombinant PREPL, fluorescence polarization activity-based probe. inhibition, % at 5.96 µM. 0.68% of 320,000 active. AID 2751, 2010; in the data active means inhibition above about 43%;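 further: 0% = enzyme with DMSO and 100% = wells lacking enzyme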
# Target sequence (Q4J6C6 whole entry, looked up): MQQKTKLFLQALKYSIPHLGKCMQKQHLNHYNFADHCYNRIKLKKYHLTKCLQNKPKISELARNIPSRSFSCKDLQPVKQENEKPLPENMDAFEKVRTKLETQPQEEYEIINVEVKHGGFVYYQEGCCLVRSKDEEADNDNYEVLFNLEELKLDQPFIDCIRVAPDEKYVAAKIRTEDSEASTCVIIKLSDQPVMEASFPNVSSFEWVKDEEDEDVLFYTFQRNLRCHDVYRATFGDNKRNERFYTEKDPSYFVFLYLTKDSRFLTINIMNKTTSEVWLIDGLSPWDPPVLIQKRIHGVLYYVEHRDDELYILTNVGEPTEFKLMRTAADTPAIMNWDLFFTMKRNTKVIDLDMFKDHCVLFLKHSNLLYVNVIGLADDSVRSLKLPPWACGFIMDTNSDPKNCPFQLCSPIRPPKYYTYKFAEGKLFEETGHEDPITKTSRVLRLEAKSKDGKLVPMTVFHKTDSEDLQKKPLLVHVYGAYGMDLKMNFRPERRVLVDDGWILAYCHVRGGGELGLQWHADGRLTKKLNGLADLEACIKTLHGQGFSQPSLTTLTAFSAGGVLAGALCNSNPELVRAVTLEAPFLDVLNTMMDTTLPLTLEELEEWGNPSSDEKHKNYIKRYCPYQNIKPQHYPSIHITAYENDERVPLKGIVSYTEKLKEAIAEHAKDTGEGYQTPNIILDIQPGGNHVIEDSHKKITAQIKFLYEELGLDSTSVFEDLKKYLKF
# CSC inhib: cancer stem cell viability inhibitors, primary screen, luminescence | inhibition, % at 7.5 µM | cancer stem cell-like cells viability | 1.1% of 300,000 active; in the data active means inhibition above about 75%; tested in HMLE shEcad cells
# GRIN3A LBD mod: binders of NR3A ligand-binding domain, primary screen, biophysical, differential scanning fluorimetry, uHTS | AID 1259313, 2017 | 2.5% of 340,000 active | Tm shift relative to glycine control, % at 25 µM | NR3A LBD differential scanning fluorimetry, Tm shift; 0% = protein alone, 100% = glycine-bound protein;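 active means melting temperature shift of at least 10% of the positive control shift, at one fixed dose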
# T cruzi inh: inhibitors of intracellular T. cruzi growth, primary screen, luminescence, NIH3T3 host cells; 1.4% of 300,000 active; T. cruzi beta-gal in NIH3T3, 90 h; AID 1885, 2009; inhibition, % (no concentration beside the values);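 active means mean inhibition across valid replicates above about 55%, limit read from the data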;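 further: signal also drops with host cell toxicity which is not excluded here; 0% = plate median of DMSO wells and 100% = zero luminescence signal; higher percent means less beta-gal luminescence so fewer parasites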
#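 System: mouse NIH/3T3 fibroblasts infected with β-gal-expressing T. cruzi Tulahuen C4 / Input: NIH/3T3 cells, 5,000 per well / Buffer or medium: Low-serum DMEM with 2% FBS / Probe or stimulus: 5000 reporter trypomastigotes per well / Schedule: ≥90 h infection period, 3 h prior cell attachment / Measured by: GalScreen luminescence, 60 min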
# CHOP inh: inhibitors of CHOP promoter induction, primary screen, cell-based, unfolded protein response, luciferase reporter; CHO-K1 CHOP-promoter luciferase, tunicamycin-induced, 15-18 h; inhibition, % at 10 µM; 3.8% of 220,000 active; AID 2732, 2010;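 active means compounds that reduced the stress-induced luciferase reporter signal by more than about 70% of percent inhibition, limit read from the data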;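 further: 0% = tunicamycin plus vehicle and 100% = wells without tunicamycin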
# Beta apoptosis: inhibitors of cytokine-induced beta cell apoptosis, primary screen, luminescence; INS-1E cytokine-induced death, ATP luminescence, 48 h; percent of positive-control rescue, neutral wells zero; protection from apoptosis, % (test concentration not listed); 0.8% of 300,000 active; AID 435005, 2010;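 active means Every replicate reaches about 75%, or at least half do and their mean reaches it too, limit read from the data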;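 further: 0% = cytokine-treated negative control wells and 100% = positive control rescue; higher means more ATP so stronger rescue from cytokine killing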
# * = called active by the depositor; / = not tested or not shown.
SMILES,PREPL inh,CSC inhib,GRIN3A LBD mod,T cruzi inh,CHOP inh,Beta apoptosis
CCOC(=O)c1c(-c2ccccc2)csc1NC(=O)CCN1C(=O)c2ccccc2C1=O,-1.1,55.5,-0.2,1.6,37.0,-7.9
CN1CCN(C(CNC(=O)c2ccc(Br)o2)c2ccc(F)cc2)CC1 (stereo unspecified),1.7,-15.5,2.3,61.6*,/,5.7
O=C(CCC(=O)N1CCOCC1)NCCc1ccc(Cl)cc1Cl,1.8,-9.4,1.9,-2.3,/,/
NC1=NC(=O)/C(=C\c2cc([N+](=O)[O-])ccc2Cl)S1,1.7,-13.2,0.2,-44.0,-20.1,-13.0
O=C(CCc1ccc(S(=O)(=O)N2CCOCC2)cc1)Nc1ccc(F)cc1[N+](=O)[O-],8.7,-13.2,-0.8,/,/,-3.2
COc1cccc(C2CC(c3cccs3)=NN2C(=O)CSc2nc3c(cnn3-c3ccc(F)cc3)c(=O)[nH]2)c1OC (stereo unspecified),11.1,118.2*,-27.8,-5.9,34.3,6.3
CCN(CC(=O)Nc1ccc(NC(C)=O)cc1)C(=O)/C=C/c1cn(-c2ccccc2)nc1-c1ccc(C)cc1,-1.9,9.3,10.4*,36.2,/,-7.6
CSc1nc(N2CCOCC2)c2c(c1C#N)CCCCC2,2.7,-12.3,-0.1,29.5,73.4*,4.8
CCN(CC)S(=O)(=O)c1ccc(N2CCN(c3ccccc3OC)CC2)c(N)c1,-5.7,9.8,-0.2,12.2,/,126.3*
Cc1sc(NC(=O)c2ccco2)c(C(Nc2ccccn2)c2ccccc2)c1C (stereo unspecified),8.6,-6.0,-2.9,-9.6,-9.1,-7.7
O=C(Cn1cnc2c(oc3ccccc32)c1=O)NCc1ccccc1,3.5,-8.8,0.6,-3.3,-6.8,/
Cc1cc(C)c(NC(=O)C2CC(=O)N(C3CCCC3)C2)c(C)c1 (stereo unspecified),19.8,11.9,0.3,/,/,4.4
Cc1cc(C)c(S(=O)(=O)N2CCN(CCN3C(=O)c4cccc5cccc(c45)C3=O)CC2)cc1[N+](=O)[O-],/,/,/,/,17.7,/
CCOC(=O)c1nnc(-c2ccc(C)cc2)nc1Oc1ccccc1Cl,-4.8,/,-3.2,11.4,77.9*,-2.8
Cc1ccccc1Nc1nnc(SCC(=O)c2c(N)n(C3CC3)c(=O)[nH]c2=O)s1,/,/,0.7,/,/,/
C/C(=N\NC(=O)Cc1ccccc1)c1ccc(Cl)s1,1.0,/,-0.6,0.5,/,-3.7
CCC(=NCc1ccc(Cl)c(Cl)c1)c1nc(-c2ccco2)oc1O,73.9*,102.3*,-0.8,20.3,-4.0,5.3
C=CC[n+]1ccc(/C=C2\C=Cc3cc(C)ccc3N2CC)c2ccccc21,/,/,-6.0,/,74.6*,/
CCN(CC)c1ccc(/C=N/NC(=O)c2cccc(S(=O)(=O)N3CCOCC3)c2)c(O)c1,20.7,109.9*,-20.3,65.1*,53.1,74.9*
O=C(N/N=C/c1ccc(OC(F)F)cc1OC(F)F)c1ccc(Br)cc1,-2.4,1.8,-1.6,12.9,34.2,-1.5
Cc1ccc(NS(=O)(=O)c2ccc(NC(=O)c3ccccc3C(=O)O)cc2)c(C)c1,0.9,-6.3,1.1,63.7*,/,/
O=C(CCl)N=c1sccn1Cc1ccccc1Cl,-2.4,21.1,-1.6,60.9*,-44.9,-5.5
O=C(Nc1nc(-c2ccc(F)cc2)cs1)c1ccc(N2C(=O)CCC2=O)cc1,-2.2,-11.1,24.9*,-1.2,25.3,/
Cc1cc(C)cc(NC(=O)c2cccc(NC(=O)c3ccco3)c2)c1,5.5,4.2,1.5,23.6,/,1.7
CC(=O)C[C@H]1c2ccccc2S(=O)(=O)N1c1ccccc1,-5.8,-10.6,0.6,-14.6,/,2.0
SMILES,PREPL inh,CSC inhib,GRIN3A LBD mod,T cruzi inh,CHOP inh,Beta apoptosis
COc1ccc(OCC(=O)Nc2cc(S(=O)(=O)N3CCCC3)ccc2Cl)cc1,/,/,2.6,/,/,/
O=C(c1ccc(-c2ccccc2)cc1)C1CCCN(Cc2ccncc2)C1 (stereo unspecified),-7.6,34.0,-1.5,54.8*,40.2,11.7
O=C(/C=C/c1ccc2ccccc2n1)N1CCN(S(=O)(=O)c2ccccc2F)CC1,17.2,19.5,-0.5,3.2,70.4*,-0.6
O=C(Nc1ccc(S(=O)(=O)N2CCOCC2)cc1)c1ccc(Cl)cc1,4.2,4.9,21.9*,2.1,27.2,8.8
COC(=O)[C@H](CC(C)C)N(Cc1ccccc1)S(=O)(=O)N(Cc1ccc(OC)cc1)[C@@H](CC(C)C)C(=O)OC,0.5,10.0,0.8,/,/,116.2*
CCOc1cc(/C=C2/NC(=O)N(CC(=O)Nc3cccc(C)c3)C2=O)ccc1OC,-4.5,-3.8,-1.6,-10.5,90.4*,-5.7
COc1ccc(C2=Nn3c(nnc3-c3ccccc3F)SC2)cc1OC1CCCC1,16.6,82.0*,-4.3,/,/,8.7
CCN(CC)C(=O)CN(c1ccc(F)c(Cl)c1)S(C)(=O)=O,-1.4,-8.9,1.3,5.9,75.5*,-0.2
Clc1ccc(SCCN2CCNCC2)cc1,13.0,9.8,-0.3,62.7*,-13.8,-7.1
C/C(=N\NC(=O)c1csc(C)c1C)c1ccco1,0.1,-2.7,-0.3,-6.4,16.6,4.2
CNC(=O)COc1coc(CN2CCN(c3cccc(Cl)c3)CC2)cc1=O,4.5,2.7,-0.9,-49.2,/,-1.0
O=c1oc2cc(Oc3c([N+](=O)[O-])cc(C(F)(F)F)cc3[N+](=O)[O-])ccc2c2c1CCCC2,0.9,44.9,-34.1,11.6,94.5*,/
O=C1CC(N2CCC(c3nc4ccccc4o3)CC2)C(=O)N1c1ccc(Cl)c(C(F)(F)F)c1 (stereo unspecified),17.4,/,-0.4,-12.4,86.3*,/
CC(C)Oc1ccc(S(=O)(=O)N2CCOCC2)cc1NC(=O)C1=NN(c2ccccc2)C(=O)CC1,/,/,-3.9,/,/,/
C[C@H](CO)N1C[C@H](C)[C@@H](CN(C)Cc2ccc3c(c2)OCO3)Oc2ccc(NS(C)(=O)=O)cc2C1=O,11.8,-22.8,1.1,/,/,-10.8
COc1ccc(-c2cc([C@H]3[C@H]4C=CC[C@@H](C)[C@@H]4C(=O)N3Cc3ccccc3)ccc2F)cc1,32.3,77.4*,2.1,36.1,17.2,1.2
Cn1cc(-c2ccno2)c(C(=O)O)n1,11.3,-5.7,-0.8,-10.2,3.5,-6.3
COCCNC(=S)N(CCc1c(C)[nH]c2ccc(F)cc12)Cc1cccs1,2.0,8.6,-17.5,28.3,40.1,-1.4
O=C(NNC(=S)NC(=O)c1cccs1)c1ccc(O)cc1,/,-2.6,-5.1,/,/,-1.0
COc1ccc(C2CC(c3ccccc3)=NN2C(=O)c2cccs2)cc1 (stereo unspecified),2.1,13.0,-4.0,22.2,53.9,0.6
